# Assay results published in ChEMBL document CHEMBL1127018, “Synthesis and biological activity of spirocyclic benzopyran imidazolone potassium channel openers” (1993).
# Assays:
# A10 [1] = assay: Percent decrease in fluorescence in a membrane potential assay using the A10 cell line derived from embryonic rat aorta at 0.001 uM; format: functional
# In short: (§1)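 Postconfluent A10 cells (passage ≤20, grown in DMEM/15% FBS) equilibrated ≥15 min at 37 °C in 5 μM DiBAC₄(3) in EBSS with 20 mM HEPES, pH 7.3. Compound added from 1000X DMSO or water stocks. Fluorescence (ex 488, em 525 nm) imaged every 60 s at 37 °C from a field of about 50 cells and normalized between experiments.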
# A10 [2] = assay: Percent decrease in fluorescence in a membrane potential assay using the A10 cell line derived from embryonic rat aorta at 0.01 uM; format: functional; in short: as §1
# A10 [3] = assay: Percent decrease in fluorescence in a membrane potential assay using the A10 cell line derived from embryonic rat aorta at 0.1 uM; format: functional; in short: as §1
# A10 [4] = assay: Percent decrease in fluorescence in a membrane potential assay using the A10 cell line derived from embryonic rat aorta at 1.0 uM; format: functional; in short: as §1
# A10 [5] = assay: Percent decrease in fluorescence in a membrane potential assay using the A10 cell line derived from embryonic rat aorta at 10.0 uM; format: functional; in short: as §1
# Rattus norvegicus [6] = assay: Change in heart rate in beats per minute in anesthetized female rats at a dose of 0.01 mg/kg and a cumulative dose of 0.01 mg/kg; format: functional
# In short: (§2)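 Fasted female Sprague-Dawley rats, 200–250 g, anesthetized iv with α-chloralose 40 mg/kg, urethane 20 mg/kg and pentobarbital 20 mg/kg. Femoral vein cannulated for dosing; heart rate taken by tachograph triggered from the arterial pulse. Rectal temperature kept at 36–38 °C. Drug given iv in 20% DMA/saline as four rising bolus steps 20 min apart. ΔHR from pretreatment is the mean of 4–5 rats.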
# Rattus norvegicus [7] = assay: Change in heart rate in beats per minute in anesthetized female rats at a dose of 0.03 mg/kg and a cumulative dose of 0.04 mg/kg; format: functional; in short: as §2
# Rattus norvegicus [8] = assay: Change in heart rate in beats per minute in anesthetized female rats at a dose of 0.10 mg/kg and a cumulative dose of 0.14 mg/kg; format: functional; in short: as §2
# Rattus norvegicus [9] = assay: Change in mean arterial pressure in anesthetized female rats at a dose of 0.01 mg/kg and a cumulative dose of 0.01 mg/kg; format: functional, Artery
# In short: (§3)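 Fasted female Sprague-Dawley rats, 200–250 g, under iv α-chloralose/urethane/pentobarbital anesthesia. Mean arterial pressure recorded continuously through a femoral artery catheter, after 30 min postsurgical equilibration. Compound given iv in 20% DMA/saline as step doses (initial plus three higher) at 20-min intervals. ΔMAP from pretreatment averaged over 4–5 rats per group; vehicle controls pooled n = 6.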
# Rattus norvegicus [10] = assay: Change in mean arterial pressure in anesthetized female rats at a dose of 0.03 mg/kg and a cumulative dose of 0.04 mg/kg; format: functional, Artery; in short: as §3
# Rattus norvegicus [11] = assay: Change in mean arterial pressure in anesthetized female rats at a dose of 0.10 mg/kg and a cumulative dose of 0.14 mg/kg; format: functional, Artery; in short: as §3
# Rattus norvegicus [12] = assay: Change in mean arterial pressure in anesthetized female rats at a dose of 0.30 mg/kg and a cumulative dose of 0.44 mg/kg; format: functional, Artery; in short: as §3
# Rattus norvegicus [13] = assay: Change in heart rate in beats per minute in anesthetized female rats at a dose of 0.30 mg/kg and a cumulative dose of 0.44 mg/kg; format: functional; in short: as §2
# Rattus norvegicus [14] = assay: Change in heart rate in beats per minute in anesthetized female rats at a dose of 0.003 mg/kg and a cumulative dose of 0.004 mg/kg; format: functional; in short: as §2
# Rattus norvegicus [15] = assay: Change in heart rate in beats per minute in anesthetized female rats at a dose of 0.030 mg/kg and a cumulative dose of 0.044 mg/kg; format: functional; in short: as §2
# Rattus norvegicus [16] = assay: Change in mean arterial pressure in anesthetized female rats at a dose of 0.001 mg/kg and a cumulative dose of 0.001 mg/kg; format: functional, Artery; in short: as §3
# Rattus norvegicus [17] = assay: Change in mean arterial pressure in anesthetized female rats at a dose of 0.003 mg/kg and a cumulative dose of 0.004 mg/kg; format: functional, Artery; in short: as §3
# Rattus norvegicus [18] = assay: Change in mean arterial pressure in anesthetized female rats at a dose of 0.010 mg/kg and a cumulative dose of 0.014 mg/kg; format: functional, Artery; in short: as §3
# Rattus norvegicus [19] = assay: Change in mean arterial pressure in anesthetized female rats at a dose of 0.030 mg/kg and a cumulative dose of 0.044 mg/kg; format: functional, Artery; in short: as §3
# Rattus norvegicus [20] = assay: Change in heart rate in beats per minute in anesthetized female rats at a dose of 0.001 mg/kg and a cumulative dose of 0.001 mg/kg; format: functional; in short: as §2
# Rattus norvegicus [21] = assay: Change in heart rate in beats per minute in anesthetized female rats at a dose of 0.010 mg/kg and a cumulative dose of 0.014 mg/kg; format: functional; in short: as §2
smiles,measurement,setting,value
CCNC1=NC(=O)C2(CC(C)(C)Oc3ccc([N+](=O)[O-])cc32)N1 (stereo unspecified),Decrease,A10 [1],9%
same,Decrease,A10 [2],13%
same,Decrease,A10 [3],28%
CSC1=NC(=O)C2(CC(C)(C)Oc3ccc(F)cc32)N1 (stereo unspecified),Decrease,A10 [4],9%
same,Decrease,A10 [5],27%
CCOC1=NC(=O)C2(CC(C)(C)Oc3ccc(F)cc32)N1 (stereo unspecified),Decrease,A10 [4],<5%
same,Decrease,A10 [5],13%
CCNC1=NC(=O)C2(CC(C)(C)Oc3ccc(C#N)cc32)N1 (stereo unspecified),Decrease,A10 [3],8%
same,Decrease,A10 [4],25%
CCSC1=NC(=O)C2(CC(C)(C)Oc3ccc(Br)cc32)N1 (stereo unspecified),Decrease,A10 [1],7%
same,Decrease,A10 [2],11%
same,Decrease,A10 [3],18%
same,Delta HR,Rattus norvegicus [6],15.5 beats min-1
same,Delta HR,Rattus norvegicus [7],29 beats min-1
same,Delta HR,Rattus norvegicus [8],16.5 beats min-1
same,Delta MAP,Rattus norvegicus [9],-2.5 mmHg
same,Delta MAP,Rattus norvegicus [10],-16.3 mmHg
same,Delta MAP,Rattus norvegicus [11],-21.5 mmHg
same,Delta MAP,Rattus norvegicus [12],-25 mmHg
same,Delta HR,Rattus norvegicus [13],17.5 beats min-1
CCCNC1=NC(=O)C2(CC(C)(C)Oc3ccc(Br)cc32)N1 (stereo unspecified),Decrease,A10 [2],12%
same,Decrease,A10 [3],28%
same,Delta HR,Rattus norvegicus [6],44.9 beats min-1
same,Delta HR,Rattus norvegicus [7],25.6 beats min-1
same,Delta HR,Rattus norvegicus [8],46.3 beats min-1
same,Delta MAP,Rattus norvegicus [9],-25.6 mmHg
same,Delta MAP,Rattus norvegicus [10],-56.7 mmHg
same,Delta MAP,Rattus norvegicus [11],-70.1 mmHg
same,Delta MAP,Rattus norvegicus [12],-70.6 mmHg
same,Delta HR,Rattus norvegicus [13],92.8 beats min-1
CC(C)NC1=NC(=O)C2(CC(C)(C)Oc3ccc(Br)cc32)N1 (stereo unspecified),Decrease,A10 [3],5%
same,Decrease,A10 [4],22%
CSC1=NC(=O)C2(CC(C)(C)Oc3ccc(Br)cc32)N1 (stereo unspecified),Decrease,A10 [3],6%
same,Decrease,A10 [4],27%
CC(C)NC1=NC(=O)C2(CC(C)(C)Oc3ccc(C#N)cc32)N1 (stereo unspecified),Decrease,A10 [3],<5%
same,Decrease,A10 [4],10%
CCNC1=NC(=O)C2(CC(C)(C)Oc3ccc(F)cc32)N1 (stereo unspecified),Decrease,A10 [3],19%
same,Decrease,A10 [4],24%
same,Delta HR,Rattus norvegicus [6],-0.4 beats min-1
same,Delta HR,Rattus norvegicus [7],1.7 beats min-1
same,Delta HR,Rattus norvegicus [8],38 beats min-1
same,Delta MAP,Rattus norvegicus [9],-7.1 mmHg
same,Delta MAP,Rattus norvegicus [10],-10.7 mmHg
same,Delta MAP,Rattus norvegicus [11],-28 mmHg
same,Delta MAP,Rattus norvegicus [12],-44.6 mmHg
same,Delta HR,Rattus norvegicus [13],45.6 beats min-1
CC(C)(C)CNC1=NC(=O)C2(CC(C)(C)Oc3ccccc32)N1 (stereo unspecified),Decrease,A10 [5],7%
CCCSC1=NC(=O)C2(CC(C)(C)Oc3ccc(C#N)cc32)N1 (stereo unspecified),Decrease,A10 [3],<5%
same,Decrease,A10 [4],17%
CNC1=NC(=O)C2(CC(C)(C)Oc3ccc([N+](=O)[O-])cc32)N1 (stereo unspecified),Decrease,A10 [1],<5%
same,Decrease,A10 [2],15%
same,Decrease,A10 [3],38%
CNC1=NC(=O)C2(CC(C)(C)Oc3ccc(Br)cc32)N1 (stereo unspecified),Decrease,A10 [3],22%
same,Decrease,A10 [4],17%
CCNC1=NC(=O)C2(CC(C)(C)Oc3ccc(Br)cc32)N1 (stereo unspecified),Decrease,A10 [3],26%
same,Decrease,A10 [4],19%
CCOC1=NC(=O)C2(CC(C)(C)Oc3ccc(Br)cc32)N1 (stereo unspecified),Decrease,A10 [3],5%
same,Decrease,A10 [4],20%
CCCNC1=NC(=O)C2(CC(C)(C)Oc3ccc([N+](=O)[O-])cc32)N1 (stereo unspecified),Decrease,A10 [1],8%
same,Decrease,A10 [2],19%
same,Decrease,A10 [3],28%
same,Delta HR,Rattus norvegicus [14],3.3 beats min-1
same,Delta HR,Rattus norvegicus [15],31.8 beats min-1
same,Delta MAP,Rattus norvegicus [16],-19.8 mmHg
same,Delta MAP,Rattus norvegicus [17],-51.3 mmHg
same,Delta MAP,Rattus norvegicus [18],-66 mmHg
same,Delta MAP,Rattus norvegicus [19],-72 mmHg
same,Delta HR,Rattus norvegicus [20],6.8 beats min-1
same,Delta HR,Rattus norvegicus [21],3.8 beats min-1
CCCSC1=NC(=O)C2(CC(C)(C)Oc3ccc(Br)cc32)N1 (stereo unspecified),Decrease,A10 [3],6%
same,Decrease,A10 [4],15%
CCCNC1=NC(=O)C2(CC(C)(C)Oc3ccccc32)N1 (stereo unspecified),Decrease,A10 [4],7%
CCOC1=NC(=O)C2(CC(C)(C)Oc3ccccc32)N1 (stereo unspecified),Decrease,A10 [5],<5%
CC(C)NC1=NC(=O)C2(CC(C)(C)Oc3ccccc32)N1 (stereo unspecified),Decrease,A10 [5],13%
CCCNC1=NC(=O)C2(CC(C)(C)Oc3ccc(C#N)cc32)N1 (stereo unspecified),Decrease,A10 [2],<5%
same,Decrease,A10 [3],21%
same,Decrease,A10 [4],27%
same,Delta HR,Rattus norvegicus [6],13.8 beats min-1
same,Delta HR,Rattus norvegicus [7],19.2 beats min-1
same,Delta HR,Rattus norvegicus [8],29.8 beats min-1
same,Delta MAP,Rattus norvegicus [9],-23.6 mmHg
same,Delta MAP,Rattus norvegicus [10],-50.8 mmHg
same,Delta MAP,Rattus norvegicus [11],-66.2 mmHg
same,Delta MAP,Rattus norvegicus [12],-70 mmHg
same,Delta HR,Rattus norvegicus [13],39.2 beats min-1
CCCNC1=NC(=O)C2(CC(C)(C)Oc3ccc(F)cc32)N1 (stereo unspecified),Decrease,A10 [3],10%
same,Decrease,A10 [4],17%
CSC1=NC(=O)C2(CC(C)(C)Oc3ccc([N+](=O)[O-])cc32)N1 (stereo unspecified),Decrease,A10 [2],8%
same,Decrease,A10 [3],11%
same,Decrease,A10 [4],16%
CC1(C)Oc2ccc(C#N)cc2C(N2CCCC2=O)C1O (stereo unspecified) [CROMAKALIM],Decrease,A10 [3],<5%
same,Decrease,A10 [4],22%
same,Delta HR,Rattus norvegicus [6],33.8 beats min-1
same,Delta HR,Rattus norvegicus [7],53.4 beats min-1
same,Delta HR,Rattus norvegicus [8],65.6 beats min-1
same,Delta MAP,Rattus norvegicus [9],-14.7 mmHg
same,Delta MAP,Rattus norvegicus [10],-22.6 mmHg
same,Delta MAP,Rattus norvegicus [11],-36.1 mmHg
same,Delta MAP,Rattus norvegicus [12],-52.7 mmHg
same,Delta HR,Rattus norvegicus [13],63 beats min-1
CSC1=NC(=O)C2(CC(C)(C)Oc3ccccc32)N1 (stereo unspecified),Decrease,A10 [5],<5%
CNC1=NC(=O)C2(CC(C)(C)Oc3ccc(F)cc32)N1 (stereo unspecified),Decrease,A10 [4],11%
same,Decrease,A10 [5],14%
CNC1=NC(=O)C2(CC(C)(C)Oc3ccc(C#N)cc32)N1 (stereo unspecified),Decrease,A10 [3],<5%
same,Decrease,A10 [4],19%
CC(C)NC1=NC(=O)C2(CC(C)(C)Oc3ccc(F)cc32)N1 (stereo unspecified),Decrease,A10 [4],5%
same,Decrease,A10 [5],22%
CCSC1=NC(=O)C2(CC(C)(C)Oc3ccc(C#N)cc32)N1 (stereo unspecified),Decrease,A10 [4],6%
same,Decrease,A10 [5],24%
CSC1=NC(=O)C2(CC(C)(C)Oc3ccc(C#N)cc32)N1 (stereo unspecified),Decrease,A10 [4],5%
same,Decrease,A10 [5],25%
